Results pooled from the literature.
HDAC8: Histone deacetylase 8 (HDAC8, Homo sapiens, UniProt Q9BY41)
HTR1D: 5-hydroxytryptamine receptor 1D (HTR1D, Homo sapiens, UniProt P28221)
ALOX5: Polyunsaturated fatty acid 5-lipoxygenase (ALOX5, Homo sapiens, UniProt P09917)

Structure (SMILES) | target | test | test system | conditions | inhibition
CC1(C)CC[C@]2(C)CC[C@]3(C)C(=CC[C@@H]4[C@@]5(C)CC[C@H](O)C(C)(C)[C@@H]5CC[C@]43C)[C@@H]2C1 | HDAC8 | enzyme activity, inhibitor | – | 10 µM | 34.9%
COc1ccc(CCCn2ncc3c2nc(N)n2nc(-c4ccco4)nc32)cc1 | Adenosine receptor A3 (Mus musculus, UniProt Q61618) | ligand displacement, radioligand | – | 10 µM, cell membranes | 6%
COc1cc2c3c(c1OC)-c1cc4c(cc1CC3N(C)CC2c1ccccc1)OCO4 (stereo not drawn) | HTR1D | ligand displacement, radioligand | – | 10 µM | < 50%
CCN(CC)c1ccc(C2Nc3ccc(C(=O)c4ccccc4)cc3NC3=C2C(=O)CC(C)(C)C3)cc1 (stereo not drawn) | HTR1D | ligand displacement, radioligand | – | 10 µM | 25%
CCN1CCN(Cc2ccc(NC(=O)c3ccc(C)c(Oc4ccnc5[nH]ccc45)c3)cc2C(F)(F)F)CC1 | Mitogen-activated protein kinase kinase kinase 4 (MAP3K4, Homo sapiens, UniProt Q9Y6R4) | target engagement in cells, inhibitor, chemoproteomics | A-375 | 50 nM | -20.3%
COc1ccc(Cc2nnc(NS(=O)(=O)c3cccc4ccccc34)s2)cc1 | Glutathione hydrolase 1 proenzyme (Homo sapiens, UniProt P19440) | enzyme activity in cells, inhibitor | NIH3T3 | 100 µM | 59%
COC(=O)[C@]1(O)C[C@@H](O)[C@@H](O)[C@H](OC(=O)/C=C/c2ccc(O)c(O)c2)C1 | HDAC8 | enzyme activity, inhibitor | – | 10 µM | 60.5%
N#Cc1cc(Cn2c(N3CCCC3)nc3ccccc32)ccc1F | HTR1D | cell-free assay | – | 10 µM | -36.9%
O=C(c1ccc(Cl)cc1)N(Cc1ccccc1)C1CCCCC1 | Substance-K receptor (TACR2, Homo sapiens, UniProt P21452) | cell-free assay | – | 10 µM | 15%
CCc1c(O)c(=S)ccn1CC | ALOX5 | enzyme activity, inhibitor, fluorescence | – | 1 mM | > 70%
CC(=O)OC1c2c(ccc3ccc(=O)oc23)OC(C)(C)C1OC(=O)C(C)(O)C(C)O (stereo not drawn) | HDAC8 | enzyme activity, inhibitor | – | 10 µM | 41.2%
COc1cc(Cl)c(C(=O)N[C@@H](CN[C@H]2CC[C@@H](N)CC2)Cc2ccc(C#N)cc2)cc1-c1ccc(CN[C@H](C)c2ccc(C)cc2)o1 | Somatostatin receptor type 4 (SSTR4, Homo sapiens, UniProt P31391) | calcium signal, antagonist | – | 10 µM | 12%
O=C(/C=C/c1ccc(O)c(O)c1)O[C@@H]1C[C@](O)(C(=O)O)C[C@@H](O)[C@H]1O | HDAC8 | enzyme activity, inhibitor | – | 10 µM | 58.2%
Oc1cccc(Nc2nc(-c3ccc(F)cc3F)cs2)c1 | Mu-type opioid receptor (OPRM1, Homo sapiens, UniProt P35372) | ligand displacement | – | 10 µM | 14.2%
O=c1occcc1O | ALOX5 | enzyme activity, inhibitor, fluorescence | – | 1 mM | > 70%
